Data set [1] has as its target T1, Hypoxanthine-guanine phosphoribosyltransferase (Mycobacterium tuberculosis (strain ATCC 25618 / H37Rv), UniProt P9WHQ9).
T1 sequence (P9WHQ9 whole entry): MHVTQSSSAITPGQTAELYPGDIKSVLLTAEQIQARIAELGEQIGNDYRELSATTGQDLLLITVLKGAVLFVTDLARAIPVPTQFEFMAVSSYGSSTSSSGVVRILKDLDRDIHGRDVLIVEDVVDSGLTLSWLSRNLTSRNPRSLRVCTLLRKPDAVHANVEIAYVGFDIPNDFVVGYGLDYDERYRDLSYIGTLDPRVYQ
In words: Inhibition of Mycobacterium tuberculosis recombinant N-terminal 6His-tagged HGPRT expressed in Escherichia coli BL21 (DE3) using fixed concentration of guanine and variable concentrations of PRib-PP as substrate by spectrophotometric analysis. In outline: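 Recombinant MtHGPRT, stored in 0.1 M Tris-HCl, 12 mM MgCl2, pH 7.4 with 200 μM PRib-PP at -80 °C. Continuous spectrophotometric assay following guanine to GMP at 257.5 nm in 0.01 M phosphate, 12 mM MgCl2, pH 7.4.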

Data set [2] concerns the target T2, Hypoxanthine-guanine phosphoribosyltransferase (Homo sapiens, UniProt P00492).
T2 sequence (P00492 whole entry): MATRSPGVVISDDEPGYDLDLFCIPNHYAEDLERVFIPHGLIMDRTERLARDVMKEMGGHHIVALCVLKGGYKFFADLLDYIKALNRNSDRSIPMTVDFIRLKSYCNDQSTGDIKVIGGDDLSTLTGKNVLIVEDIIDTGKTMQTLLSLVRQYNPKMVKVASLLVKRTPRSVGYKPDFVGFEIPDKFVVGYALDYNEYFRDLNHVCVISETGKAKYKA
The experiment in a line: Inhibition of human HGPRT using fixed concentration of guanine and variable concentrations of PRib-PP as substrate by spectrophotometric analysis.

A short description of data set [3]: Ratio of Ki for Mycobacterium tuberculosis recombinant N-terminal 6His-tagged HGPRT expressed in Escherichia coli BL21 (DE3) to Ki for human HGPRT.
Data set [4] deals with T1, Hypoxanthine-guanine phosphoribosyltransferase. The experiment in a line: Inhibition of Mycobacterium tuberculosis recombinant N-terminal 6His-tagged HGPRT expressed in Escherichia coli BL21 (DE3) using fixed concentration of guanine and variable concentrations of PRib-PP as substrate in presence of pyrophosphate by spectrophotometric analysis. In outline:
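Continuous assay of recombinant MtHGPRT at 257.5 nm (guanine to GMP) in 0.01 M phosphate, 12 mM MgCl2, pH 7.4, with 400 μM pyrophosphate added.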

Data set [5] deals with Mycobacterium tuberculosis. The experiment in a line: Antitubercular activity against replicating stage of Mycobacterium tuberculosis H37Rv after 5 days by resazurin dye-based assay. Type of data set: functional. The settings on record: 120 h.
Data set [6] relates to Mycobacterium tuberculosis. In words: Antitubercular activity against Mycobacterium tuberculosis H37Rv after 5 days under hypoxic condition by resazurin dye-based assay. Type of data set: functional. The note with it: 120 h.
The test system of data set [7] is Mycobacterium tuberculosis. The experiment in a line: Antitubercular activity against Mycobacterium tuberculosis H37Rv infected in human THP-1 cells after 4 days by fluorescence based assay. The settings on record: 96 h. In kind it is functional. In outline: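 THP-1 cells differentiated with 50 ng/ml PMA for 72 h (5×10^5 cells/mL), infected with mCherry-expressing H37Rv at MOI 1:1 for 2 h, washed twice to remove extracellular bacilli.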

Data set [8] in a line: Cytotoxicity against human A549 cells after 4 days by Coulter counting analysis. In kind it is cell-based. The method, boiled down: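 A549 cells seeded at 7500/well; serially diluted compounds added the next day. After 4 days at 37 °C, cells were trypsinized and counted. CC50 is the concentration that gives 50% inhibition of proliferation relative to no-compound control. It was obtained by extrapolation assuming a semi-log dose-response.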

Data set [9] concerns the target T2, Hypoxanthine-guanine phosphoribosyltransferase. The experiment in a line: Inhibition of recombinant human HGPRT using fixed concentration of guanine and variable concentrations of PRib-PP as substrate by Hanes plot analysis.
In data set [10] the test system is Mycobacterium tuberculosis. In words: Ratio of MIC90 for Mycobacterium tuberculosis H37Rv under hypoxic condition to MIC90 for replicating stage of Mycobacterium tuberculosis H37Rv. Type of data set: functional. The method, boiled down: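 Inhibitors were serially diluted, incubated 5 days at 37 °C, then read by fluorescence (ex 530/em 590) for MIC90. The hypoxic arm used a 0.1% O₂ chamber, was read 48 h after resazurin addition, and ran isoniazid controls in parallel.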

SMILES strings stand for the structures. In brackets after ≈: the same amount, converted by molar mass.

Consider `O=P(O)(O)CO[C@H]1CNC[C@H]1n1cnc2c(O)ncnc21`, for which the figures for the Ki in data set [1], in data set [2] and in [4] were 88000 nM, 327000 nM and 3000 nM, respectively. Further, in data set [3], the Ratio Ki stood at 0.3.

As to `O=C(CCP(=O)(O)O)N1C[C@H](OCCP(=O)(O)O)[C@H](n2cnc3c(O)ncnc32)C1`, the Ki in [1] worked out at 420 nM; in [2], 600 nM. The Ratio Ki in [3] stood at 0.7.

As to `O=C(CCP(=O)(O)O)N1C[C@@H](n2cnc3c(O)ncnc32)[C@H](OC[C@H](O)P(=O)(O)O)C1`, in data set [1], the Ki worked out at 200 nM.

`Nc1nc2c(ncn2[C@@H]2CNC[C@@H]2OCP(=O)(O)O)c(=O)[nH]1`: the Ki in data set [1] was 8000 nM; in data set [2], 29000 nM; in data set [4], 740 nM. Moreover, in data set [3], the Ratio Ki amounted to 0.3.

For `Nc1nc2c(ncn2[C@@H]2CN(C(=O)CCP(=O)(O)O)C[C@H]2OC[C@@H](O)P(=O)(O)O)c(=O)[nH]1`, the Ki in data set [1] was determined as 60 nM; in data set [9], 3 nM. For the same compound, the Ratio Ki in data set [3] was 20. Moreover, the MIC90 in data set [5] amounted to 14 µM (≈ 6.95 µg/mL); in data set [6], 29 µM (≈ 14.4 µg/mL); in data set [7] it was 85 µM (≈ 42.2 µg/mL). This compound also returned a CC50 at 96 h in data set [8] of 132000 nM. For the same compound, the Ratio in data set [10] came out at 2.

With `O=C(CCP(=O)(O)O)N1C[C@@H](n2cnc3c(O)ncnc32)[C@H](OC[C@@H](O)P(=O)(O)O)C1`, the Ki in [1] came to 60 nM.

For the compound `Nc1nc2c(ncn2[C@@H]2CN(C(=O)CCP(=O)(O)O)C[C@@H]2OCCP(=O)(O)O)c(=O)[nH]1`, the Ki in data set [1] worked out at 40 nM; in data set [2], 30 nM. The Ratio Ki in data set [3] is 1.3.

For `Nc1nc2c(ncn2[C@@H]2CN(C(=O)CCP(=O)(O)O)C[C@H]2OC[C@H](O)P(=O)(O)O)c(=O)[nH]1`, the Ki in [1] amounted to 130 nM; in data set [9] it was 8 nM. For the same compound, the Ratio Ki in data set [3] came to 16.
